Measurements taken from ChEMBL document CHEMBL1121797, “Studies on chiral interactions of 1-(2,5-dimethoxy-4-methylphenyl)-2-aminopropane and the corresponding N-hydroxy metabolites with cytochrome P-450” (J Med Chem, 1981).

Columns and labels:
[1] = Initial rates of formation of metabolic intermediate Cytochrome P-450 at compound concentration of 30 uM; type: ADME
How it was run: (§1)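 Rabbit liver microsomes at 2 mg protein/mL with 0.1 mM EDTA, 37 °C, substrate 30 μM. Complex formation started with 0.4 mM NADPH and followed by dual-wavelength absorbance, 457 vs 500 nm. Initial rate is the initial slope, ΔA×10^4 per nmol P-450 per min. Extent is the plateau absorbance. Lag is the time from NADPH addition to first 457-nm chromophore. Triplicate or single runs.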

[2] = Initial rates of formation of metabolic intermediate Cytochrome P-450 with compound concentration of 150 uM; type: ADME
How it was run: (§2)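 Cross-inhibition in NADPH-supplemented rabbit liver microsomes at 37 °C. Preincubation with amine at 30, 150 or 300 μM while 457-nm complex formation was monitored. Once it plateaued (6–8 min), racemic hydroxylamine was added at 300 μM. Initial rate and plateau extent were read from ΔA457–500 nm vs time, per nmol P-450.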

[3] = Initial rates of formation of metabolic intermediate Cytochrome P-450 with compound concentration of 30 uM; type: ADME; how it was run: as §2
[4] = Initial rates of formation of metabolic intermediate Cytochrome P-450 with compound concentration of 300 uM; type: ADME; how it was run: as §2
[5] = Extent rates of formation of metabolic intermediate Cytochrome P-450 at compound concentration of 30 uM; type: ADME; how it was run: as §1
[6] = Lag time between the addition of compound (30 uM) and the first appearance of chromophore; type: ADME; how it was run: as §1
[7] = Initial rates of formation of metabolic intermediate Cytochrome P-450 at compound concentration of 3.75-120 uM; type: ADME
How it was run: (§3)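 Rabbit liver microsomes at 2 mg protein/mL with 0.1 mM EDTA, 37 °C, NADPH-dependent. Substrate tested at several concentrations. ΔA457–500 nm followed against time. Rate is the initial slope per nmol P-450 per min; extent is the plateau absorbance. Runs disturbed by a transient 450-nm species were discarded.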

[8] = Extent rates of formation of metabolic intermediate Cytochrome P-450 at compound concentration of 3.75-120 uM; type: ADME; how it was run: as §3
Cytochrome P450 2C19 [9] = target: T1, Cytochrome P450 2C19 (Homo sapiens, UniProt P33261); assay: Apparent binding affinity constant of compound (10.8-60.0) for Cytochrome P450; type: ADME, Oryctolagus cuniculus; conditions: read-out: Ks
T1 sequence (P33261 whole entry): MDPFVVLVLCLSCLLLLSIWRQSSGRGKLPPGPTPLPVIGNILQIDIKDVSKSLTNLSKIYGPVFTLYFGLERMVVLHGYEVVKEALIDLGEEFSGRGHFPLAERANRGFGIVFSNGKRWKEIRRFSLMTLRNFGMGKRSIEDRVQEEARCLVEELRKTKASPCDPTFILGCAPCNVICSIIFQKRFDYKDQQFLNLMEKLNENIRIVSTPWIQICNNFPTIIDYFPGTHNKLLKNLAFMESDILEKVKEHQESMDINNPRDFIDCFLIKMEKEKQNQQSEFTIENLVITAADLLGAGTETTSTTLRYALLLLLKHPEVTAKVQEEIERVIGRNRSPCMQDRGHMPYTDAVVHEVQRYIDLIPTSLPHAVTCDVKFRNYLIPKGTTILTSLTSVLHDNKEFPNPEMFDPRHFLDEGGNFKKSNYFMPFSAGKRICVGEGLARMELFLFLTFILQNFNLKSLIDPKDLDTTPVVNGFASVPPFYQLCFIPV

Cytochrome P450 2C19 [10] = target: T1, Cytochrome P450 2C19; assay: Inhibitory effect in formation of metabolic intermediate complex between Cytochrome P450 and racemic compound 2 initially, on preincubation with Racemic compound 2 (300 uM) at 150 uM; type: ADME, Oryctolagus cuniculus; conditions: rabbit; how it was run: as §2
Cytochrome P450 2C19 [11] = target: T1, Cytochrome P450 2C19; assay: Inhibitory effect in formation of metabolic intermediate complex between Cytochrome P450 and racemic compound 2 initially, on pre-incubation with compound at 150 uM; type: ADME, Oryctolagus cuniculus; conditions: rabbit
Cytochrome P450 2C19 [12] = target: T1, Cytochrome P450 2C19; assay: Inhibitory effect in formation of metabolic intermediate complex between Cytochrome P450 and racemic compound 2 initially, on pre-incubation with compound at 300 uM; type: ADME, Oryctolagus cuniculus; conditions: rabbit
Cytochrome P450 2C19 [13] = target: T1, Cytochrome P450 2C19; assay: Inhibitory effect in formation of metabolic intermediate complex between Cytochrome P450 and racemic compound 2 initially, on pre-incubation with compound at 30 uM; type: ADME, Oryctolagus cuniculus; conditions: rabbit
Cytochrome P450 2C19 [14] = target: T1, Cytochrome P450 2C19; assay: Inhibitory effect in formation of metabolic intermediate complex between Cytochrome P450 and racemic 2 initially, on pre-incubation with Racemic compound 2 (300 uM) at 300 uM; type: ADME, Oryctolagus cuniculus; conditions: rabbit
Cytochrome P450 2C19 [15] = target: T1, Cytochrome P450 2C19; assay: Inhibitory effect in formation of metabolic intermediate complex between Cytochrome P450 and racemic compound 2 at extent, on pre-incubation with compound at 300 uM; type: ADME, Oryctolagus cuniculus; conditions: rabbit
Cytochrome P450 2C19 [16] = target: T1, Cytochrome P450 2C19; assay: Inhibitory effect in formation of metabolic intermediate complex between Cytochrome P450 and racemic compound 2 at extent, on pre-incubation with compound at 30 uM; type: ADME, Oryctolagus cuniculus; conditions: rabbit
Cytochrome P450 2C19 [17] = target: T1, Cytochrome P450 2C19; assay: Inhibitory effect in formation of metabolic intermediate complex between Cytochrome P450 and racemic 2 at extent, on preincubation with Racemic compound 2 (300 uM) at 30 uM; type: ADME, Oryctolagus cuniculus; conditions: rabbit; how it was run: as §2
Cytochrome P450 2C19 [18] = target: T1, Cytochrome P450 2C19; assay: Inhibitory effect in formation of metabolic intermediate complex between Cytochrome P450 and racemic compound 2 at extent, on pre-incubation with Racemic 2 (300 uM) at 150 uM; type: ADME, Oryctolagus cuniculus; conditions: rabbit
Cytochrome P450 2C19 [19] = target: T1, Cytochrome P450 2C19; assay: Inhibitory effect in formation of metabolic intermediate complex between Cytochrome P450 and racemic compound 2 at extent, on pre-incubation with Racemic 2 (300 uM) at 300 uM; type: ADME, Oryctolagus cuniculus; conditions: rabbit
Cytochrome P450 2C19 [20] = target: T1, Cytochrome P450 2C19; assay: Inhibitory effect in formation of metabolic intermediate complex between Cytochrome P450 and racemic compound 2 at extent, on preincubation with compound at 150 uM; type: ADME, Oryctolagus cuniculus; conditions: rabbit
[21] = Initial rates of formation of metabolic intermediate Cytochrome P-450 at compound concentration of 7.5-120 uM; type: ADME; how it was run: as §3
Cytochrome P450 2C19 [22] = target: T1, Cytochrome P450 2C19; assay: Apparent binding affinity constant of compound (1.8-60.0) for Cytochrome P450; type: ADME, Oryctolagus cuniculus; conditions: read-out: Ks
[23] = Extent rates of formation of metabolic intermediate Cytochrome P-450 at compound concentration of 7.5-120 uM; type: ADME; how it was run: as §3

Row | Compound | Rate [1] | Rate [2] | Rate [3] | Rate [4] | Extent [5] | Lag time [6] [s] | also measured
1 | COc1cc(C[C@@H](C)N)c(OC)cc1C.COc1cc(C[C@H](C)N)c(OC)cc1C | 4.8 | 1.6 | 1.8 | 1.2 | 30 | 138 | 
2 | COc1cc(C[C@@H](C)N)c(OC)cc1C | 17.1 | 6.1 | 5.2 | 5.5 | 78 | 14 | Rate [7]: 17.5; Extent [8]: 23; Kd (Cytochrome P450 2C19 [9]): 18 µM; Rate (Cytochrome P450 2C19 [10]): 183; Rate (Cytochrome P450 2C19 [11]): 6.1; Rate (Cytochrome P450 2C19 [12]): 5.8; Rate (Cytochrome P450 2C19 [13]): 5.2; Rate (Cytochrome P450 2C19 [14]): 160; Extent (Cytochrome P450 2C19 [15]): 23; Extent (Cytochrome P450 2C19 [16]): 21; Extent (Cytochrome P450 2C19 [17]): 131; Extent (Cytochrome P450 2C19 [18]): 116; Extent (Cytochrome P450 2C19 [19]): 105; Extent (Cytochrome P450 2C19 [20]): 25
3 | COc1cc(C[C@H](C)N)c(OC)cc1C | 3.1 | 1.5 | 1.7 | 1.1 | 29 | 136 | Rate [21]: 0; Kd (Cytochrome P450 2C19 [22]): 6 µM; Extent [23]: 0
